PfM18AAP inh-1 – blocks P. falciparum M18 aspartyl aminopeptidase. recombinant PfM18AAP, H-Glu-NHMec fluorogenic cleavage. inhibition, % at 7.35 µM. hit rate 1.2% among 290,000. AID 1822;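 active means inhibition above the campaign mean inhibition over all tested compounds plus 3 SD, cut at about 28% in these data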
p97 inhibitor – blocks human p97 ATPase activity. P55072. recombinant p97 ATPase, Kinase-Glo ATP luminescence, 3 h. inhibition, % at 8 µM. hit rate 0.42% among 220,000. AID 1481; in the data active means inhibition above about 15%
NS3 helicase inh – inhibitors of Hepatitis C virus NS3 helicase; NS3 helicase DNA unwinding, Cy5 molecular beacon fluorescence; inhibition, % at 10.9 µM; hit rate 0.56% among 290,000;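 active means inhibition above the mean of all tested compounds plus 3 SD, set per campaign, cut at about 35% in these data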
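System: Hepatitis C virus NS3 helicase domain fragment enzyme | Reagent: Annealed dual-labelled DNA beacon duplex, ATP-started | Compound dosing: 10.9 µM single point, 0.8% DMSO | Incubation: 1 h reaction at 25 °C, ATP-initiated | Technique: Cy5 fluorescence | Evaluation: Percent inhibition from t60/t0 fluorescence ratio | Benchmarks: Low DMSO, high thioflavine S at 110 µM | Replication: Singlicate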
UPR XBP1 act – adaptive UPR (XBP1) activation; CHO-XBP1 luciferase reporter, IRE1-XBP1 UPR activation, luminescence; percent of tunicamycin response, DMSO as zero; activation, % at 20 µM; hit rate 0.33% among 330,000; AID 463104;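 active means versus positive control, 20 µM dose yields 30% or more activation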
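Material: IRE1-XBP1 luciferase reporter CHO line / Quantity: one thousand reporter cells per well / Buffer or medium: F12 with 10% serum / Compound: 20 µM single concentration, DMSO 1% / Times: 6 h treatment, 37 °C / Detection: Steady-Glo luciferase glow luminescence, 10 min after reagent addition / Benchmarks: tunicamycin high, DMSO low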
CHOP UPR activ – activators of apoptotic arm of unfolded protein response (CHOP); hit rate 0.34% among 330,000; AID 449763; CHO-CHOP luciferase reporter, UPR activation, luminescence; percent of tunicamycin response over DMSO baseline; activation, % at 10 µM;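 active means at 10 µM dose, activation of 40% or more, normalized to positive control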
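Material: CHO-CHOP cells, stable luciferase reporter of PERK-eIF2a-CHOP signalling; quantity: 500 reporter cells seeded per well; buffer or medium: F12 medium containing 10% fetal bovine serum; compound: one dose, 10 µM in 0.5% DMSO; incubation: 6 h compound treatment, 37 °C; measured by: Steady-Glo luciferase luminescence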
CHOP inhibitor – blocks CHOP induction under ER stress; hit rate 3.8% among 220,000; CHO-K1 CHOP-promoter luciferase, tunicamycin-induced, 15-18 h; inhibition, % at 10 µM;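 active means compounds that reduced the stress-induced luciferase reporter signal by more than about 70% of percent inhibition, limit read from the data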
PfM18AAP inh-2 – confirmation of Plasmodium falciparum M18 aspartyl aminopeptidase inhibitors; shares compounds with PfM18AAP inh-1; recombinant PfM18AAP, H-Glu-NHMec fluorogenic cleavage; inhibition, % at 7.35 µM; hit rate 28% among 2,400;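 active means mean inhibition over replicate wells above the hit cutoff set for the earlier primary screen, cut at about 29% in these data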
CTSL1 counter – Cathepsin L (human) inhibition, confirmation; shares compounds with PfM18AAP inh-1; purified cathepsin L1, Z-Leu-Arg-MCA fluorescence; inhibition, % at 5.96 µM; 2,400 tested, under 10 active; AID 2178;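 active means average inhibition across replicates above the hit cutoff set in the earlier primary screen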
Target sequence (P07711 whole entry, looked up): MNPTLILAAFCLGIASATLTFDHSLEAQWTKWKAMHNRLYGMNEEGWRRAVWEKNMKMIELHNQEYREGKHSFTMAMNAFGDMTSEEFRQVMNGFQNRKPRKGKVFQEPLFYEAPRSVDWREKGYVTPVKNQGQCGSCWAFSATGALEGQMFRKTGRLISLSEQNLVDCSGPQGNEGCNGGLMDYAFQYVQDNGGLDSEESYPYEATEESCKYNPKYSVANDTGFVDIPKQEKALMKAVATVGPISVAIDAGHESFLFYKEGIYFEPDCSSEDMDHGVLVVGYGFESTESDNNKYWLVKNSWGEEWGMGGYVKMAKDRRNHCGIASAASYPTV
Numbers stand for hits; . = inactive; / = no result shown. Most compounds without a hit are left out; they make up all but 4.5% or so of the library.

SMILES	PfM18AAP inh-1	p97 inhibitor	NS3 helicase inh	UPR XBP1 act	CHOP UPR activ	CHOP inhibitor	PfM18AAP inh-2	CTSL1 counter
COc1ccccc1N(CC(=O)NC1CCCCC1)C(=O)CCC(=O)Nc1nccs1	.	/	.	.	.	/	/	/
CC(=O)N1CCc2c(sc(NC(=O)C3CC3)c2-c2nc3ccccc3s2)C1	34	.	.	.	.	.	.	.
COc1cccc(C(c2c(N)[nH]c(=S)[nH]c2=O)c2c(N)[nH]c(=S)[nH]c2=O)c1	33	.	.	.	.	.	.	.
Cc1ccc(S(=O)(=O)NCCCN2CCCC2)cc1	.	/	.	.	.	/	/	/
COc1cccc(C(=O)NC(=S)Nn2cnnc2)c1OC	73	.	.	.	.	.	60	.
Cc1cc(C)c(CN2CCC(N3CCC(C(=O)NCC4CCCO4)CC3)CC2)cc1C (centres undefined)	.	/	.	.	.	/	/	/
O=c1c2ccccc2n2c(=S)[nH]nc2n1-c1ccccc1	45	/	.	.	.	/	.	.
COc1ccc(OC)c(/C=N/Nc2nncn2/N=C/c2cc(OC)ccc2OC)c1	51	.	.	.	.	.	.	.
O=C(c1ccc(Cl)cc1)c1c[nH]c(C(=O)NNc2ccccc2)c1	33	.	.	.	.	.	.	.
CCOc1ccc(NC(=O)c2sc3nc(N4CCOCC4)c4c(c3c2N)CC(C)(C)OC4)cc1	42	/	.	.	.	/	.	.
S=C(Nc1cc(Cl)ccc1Cl)Nn1cnnc1	81	.	.	.	.	.	77	.
Cc1cccc(N2CCN(c3cccc(C)c3)C2c2cccnc2)c1	.	.	.	.	.	/	/	/
O=C(COc1ccccc1C(=O)N/N=C\c1ccc(O)c(O)c1)N/N=C/c1ccc(O)c(O)c1	76	19	.	.	.	.	74	.
CCOc1ccc(NC(=O)CSc2ncc(-c3ccc(F)cc3)n2Cc2ccco2)cc1	.	.	.	.	.	.	/	/
O=C(NCC1CCCO1)c1ccccc1NS(=O)(=O)c1ccc(F)cc1 (centres undefined)	/	/	/	.	.	/	/	/
O=C(N/N=C/c1ccc(-c2ccc([N+](=O)[O-])cc2)o1)[C@H]1C[C@@H]1c1ccccc1	32	.	.	.	.	.	.	.
CCOC(=O)c1c(-c2ccc(OC)cc2)csc1/N=C/N(C)C	.	.	.	.	.	.	/	/
Cc1cc2[nH]c(=O)c(=O)[nH]c2cc1S(=O)(=O)NCc1ccc(Cl)cc1	.	/	.	.	.	/	/	/
Cc1c(C(=O)Nc2cccc([N+](=O)[O-])c2)csc1-c1ccccc1	.	.	.	.	.	.	/	/
CSCCC(NC(=O)c1ccccc1)C(=O)NCCc1ccc2c(c1)OCCO2 (centres undefined)	/	/	/	.	.	/	/	/
COc1ccc(-n2nc(C(=O)NCC(=O)NCc3ccc(F)cc3)c3ccccc3c2=O)c(OC)c1	.	.	.	/	/	.	/	/
Cn1c(O)c(/C=N/NC(=O)c2cc3ccccc3cc2O)c2ccccc21	32	/	.	.	.	/	.	.
O=C1NC(=O)C(c2ccccc2[N+](=O)[O-])=C1Nc1ccc(O)c(Cl)c1	40	/	.	.	.	.	.	.
O=C(O)c1cc(S(=O)(=O)Nc2ccc3cn[nH]c3c2)ccc1Cl	/	/	/	.	.	/	/	/
Cc1ccc(C(=O)CSc2ccccn2)cc1	44	.	.	.	.	.	.	.
SMILES	PfM18AAP inh-1	p97 inhibitor	NS3 helicase inh	UPR XBP1 act	CHOP UPR activ	CHOP inhibitor	PfM18AAP inh-2	CTSL1 counter
O=[N+]([O-])c1cccc(-c2cn(-c3ccccc3)c(=S)[nH]2)c1	50	.	.	.	.	.	50	.
CCc1ccc(-n2ccc(=O)c(C(=O)O)n2)cc1	.	/	.	.	.	/	/	/
COc1ccccc1OC(=O)CCc1nc2ccccc2s1	38	.	.	.	.	.	.	.
CCN(CC)S(=O)(=O)c1cc([N+](=O)[O-])ccc1NNC(=O)Nc1ccc(Cl)c(Cl)c1	50	.	.	.	.	.	.	.
COc1ccccc1CN=Cc1[nH]c2ccc(Br)c(Cl)c2c1O	.	.	.	.	.	.	/	/
COc1cc(-c2nc3ccccn3c2NCC2CCCO2)ccc1O (centres undefined)	32	.	.	.	.	.	34	.

Screens as filed in PubChem BioAssay.
